Source: ChEMBL document CHEMBL4038331 (J Med Chem, 2017)
Active and inactive are the calls of the source. The calls are words filed in the database; no cut-off is given here.

Key:
[1] = system: Liver; test: Decrease in oxidative phosphorylation efficiency in rat liver mitochondria assessed as reduction in coupling between ATP systhesis and oxygen consumption after 5 mins in presence of glutamate/malate; type: functional
Summary of the method: (§1)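 Glutamate/malate (10/5 mM) or succinate (5 mM) was the substrate, with compound 2.5–10 μM for 5 min (state 2). ADP was added (125 nmol glutamate/malate; 75 nmol succinate), then oligomycin 2 μg/mL, then FCCP 1 μM. RCR and ADP/O were calculated. Seven experiments.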

[2] = system: Liver; test: Induction of membrane hyperpolarization in rat liver mitochondria assessed as change in repolarization potential at 2.5 uM; type: functional
Summary of the method: (§2)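 Safranine (5 μM) fluorescence (ex 495/em 586 nm) at 25 °C. Rat liver mitochondria (0.5 mg/2 mL) were in 200 mM sucrose, 1 mM KH2PO4, 10 mM Tris pH 7.4, 10 μM EGTA with glutamate/malate or succinate, after 5 min with 2.5–10 μM. ADP 25 nmol depolarised, then FCCP 1 μM was added. A valinomycin calibration in K+-free medium was used, five experiments.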

[3] = system: Liver; test: Antioxidant activity in rat liver mitochondria assessed as inhibition of FeSO4/H2O2-induced lipid peroxidation at 5 uM preincubated for 5 mins followed by FeSO4/H2O2 addition for 15 mins by TBARS-based fluorescence assay; type: functional
Summary of the method: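 Rat liver mitochondria (2 mg protein/mL) in 100 mM KCl, 10 mM Tris-HCl pH 7.6 with glutamate/malate at 37 °C. After 5 min with compound (5 μM), 100 μM FeSO4/500 μM H2O2/5 mM ascorbate was added for 15 min. Butylated hydroxytoluene, perchloric acid and thiobarbituric acid were added, then heated 15 min at 100 °C. Read-out as % of control, three experiments.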

[4] = system: Liver; test: Induction of basal respiration in rat liver mitochondria measured 5 mins after ADP phosphorylation in presence of succinate; type: functional; summary of the method: as §1
[5] = system: Liver; test: Increase in oligomycin-inhibited respiration in rat liver mitochondria after 5 mins in presence of succinate; type: functional; summary of the method: as §1
[6] = system: Liver; test: Induction of basal oxygen consumption under nonphosphorylative conditions in rat liver mitochondria after 5 mins in presence of succinate; type: functional; summary of the method: as §1
[7] = system: Liver; test: Antioxidant activity in rat liver mitochondria assessed as inhibition of ADP/FeSO4-induced lipid peroxidation at 5 uM preincubated for 5 mins followed by ADP/FeSO4 addition; type: functional
Summary of the method: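 Rat liver mitochondria (2 mg) in 100 mM KCl, 10 mM Tris-HCl pH 7.6, with glutamate/malate (5/2.5 mM) at 37 °C. After 5 min with compound (5 μM), peroxidation was started with ADP/0.1 mM FeSO4. The lag phase of O2 consumption was measured by Clark electrode and expressed as % of control. Six experiments.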

[8] = Antioxidant activity assessed as GO radical scavenging activity measured for 30 mins in absence of light; type: functional
Summary of the method: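 Ethanolic GO• (5 mM stock) diluted to absorbance 1.00 ± 0.02 at 428 nm. Test solutions (5–75 μM in ethanol) were added in triplicate and read at 428 nm at room temperature. Inhibition was taken against an ethanol blank (100% radical).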

[9] = system: Liver; test: Decrease in oxidative phosphorylation efficiency in rat liver mitochondria assessed as reduction in coupling between ATP systhesis and oxygen consumption after 5 mins in presence of succinate; type: functional; summary of the method: as §1
[10] = species on record: Rattus norvegicus; test: Inhibition of mPTP in energized rat liver mitochondria at 2.5 to 10 uM after 5 mins in presence of succinate by spectrophotometric analysis
[11] = Redox potential of compound in Ag/AgCl-NaCl containing phosphate buffer at 0.1 mM at pH 7.4 by cyclic voltammetric analysis
Summary of the method: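 Voltammetry used a glassy carbon working electrode, Pt counter and Ag/AgCl reference. Compound was at 0.1 mM final (10 mM ethanolic stock) in pH 7.4 potassium phosphate electrolyte.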

[12] = system: Liver; test: Decrease in oxidative phosphorylation efficiency in rat liver mitochondria assessed as reduction in respiratory control ratio after 5 mins in presence of glutamate/malate; type: functional; summary of the method: as §1
[13] = system: Liver; test: Inhibition of ADP-induced membrane depolarization in succinate energized rat liver mitochondria at 10 uM preincubated for 5 mins followed by ADP addition measured by safranine-based spectrofluorometric analysis; type: functional, tissue-based; summary of the method: as §2
[14] = system: Liver; test: Induction of basal oxygen consumption under nonphosphorylative conditions in rat liver mitochondria after 5 mins in presence of glutamate/malate; type: functional; summary of the method: as §1
[15] = system: Liver; test: Ratio of drug level in rat liver intra-mitochondria to extra-mitochondria at 1 uM in presence of succinate/valinomycin by TPP+-based electrode assay; type: ADME, tissue-based
Summary of the method: (§3)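 TPP+-selective electrode with rat liver mitochondria (0.5 mg/mL) in 120 mM KCl, 10 mM HEPES pH 7.2, 1 mM EGTA at 37 °C with rotenone 1.5 μM. Five 1 μM additions calibrated the electrode, then succinate 10 mM was added, then valinomycin 0.2 μg/mL. The accumulation ratio assumed a matrix volume of ~0.5 μL/mg with a binding correction.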

[16] = Antioxidant activity assessed as DPPH radical scavenging activity measured every minute for 45 mins; type: functional
Summary of the method: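 DPPH• ethanolic solution diluted to absorbance 0.72 ± 0.02 at 515 nm. Ethanolic test solutions (50–500 μM) were added in triplicate and read at 515 nm. Inhibition was taken against an ethanol blank (100% radical), and IC50 was read from dose–response curves.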

[17] = Antioxidant activity assessed as ABTS radical scavenging activity measured each minute for 15 mins by spectrophotometric analysis; type: functional
Summary of the method: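 ABTS•+ generated from 7 mM ABTS plus potassium persulfate, held 16 h dark at room temperature, then diluted in ethanol to absorbance 0.72 ± 0.02. Ethanolic test solutions (10–500 μM) were added to radical solution in triplicate. Inhibition was taken against an ethanol blank (100% radical), and IC50 was read from dose–response curves.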

[18] = system: Liver; test: Induction of basal respiration in rat liver mitochondria measured 5 mins after ADP phosphorylation in presence of glutamate/malate; type: functional; summary of the method: as §1
[19] = system: Liver; test: Increase in oligomycin-inhibited respiration in rat liver mitochondria after 5 mins in presence of glutamate/malate; type: functional; summary of the method: as §1
[20] = Lipophilicity of compound in Ag/AgCl-NaCl containing PET membrane assessed as tranfer potential at pH 7; type: physicochemical
Summary of the method: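 Transfer across a liquid–liquid interface on a microporous PET membrane, with 1,6-dichlorohexane organic phase containing BTPPATPBCl. A gelled 2 mM BTPPACl + 2 mM NaCl reference was used, with 10 mM Tris-HCl pH 7.0 aqueous electrolyte.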

[21] = system: Liver; test: Drug uptake in rat liver intra-mitochondria at 1 uM in presence of succinate/valinomycin by TPP+-based electrode assay; type: ADME, tissue-based; summary of the method: as §3
[22] = system: Liver; test: Drug uptake in rat liver extra-mitochondria at 1 uM in presence of succinate/valinomycin by TPP+-based electrode assay; type: ADME, tissue-based; summary of the method: as §3
[23] = Induction of mPTP in energized rat liver mitochondria at 2.5 to 10 uM after 5 mins in presence of succinate by spectrophotometric analysis
[24] = system: Liver; test: Induction of ADP-stimulated respiration in rat liver mitochondria after 5 mins in presence of glutamate/malate; type: functional; summary of the method: as §1
[25] = system: Liver; test: Induction of ADP-stimulated respiration in rat liver mitochondria after 5 mins in presence of succinate; type: functional; summary of the method: as §1
[26] = Iron chelating activity in ammonium acetate buffer assessed as inhibition of [Fe(ferrozine)3]2+ formation at 100 uM at pH 6.7 measured after 10 mins by spectrophotometric analysis
Summary of the method: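 Ferrozine assay in ammonium acetate buffer pH 6.7. Compound (100 μM) plus ammonium iron(II) sulfate (20 μM) for 10 min, read at 562 nm. Ferrozine was added, incubated 10 min at 37 °C, and re-read at 562 nm. The first reading was subtracted, with a DMSO blank and EDTA = 100%. Three experiments.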

[27] = species on record: Rattus norvegicus; test: Inhibition of mPTP in energized rat liver mitochondria at 10 uM after 5 mins in presence of succinate by spectrophotometric analysis
Summary of the method: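 Ca2+ (15–50 μM, titrated daily) added to trigger mPTP, with cyclosporin A as control. Swelling followed as light scattering at 540 nm with stirring at 37 °C. Reported as Δabsorbance; mean ± SEM, n=3.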

SMILES | Activity [1] | Activity [4] | Activity [5] | Activity [6] | IC50 [8] | Activity [9] | Activity [11] | Activity [12] | Activity [14] | Ratio [15] | IC50 [16] | IC50 [17] | Activity [18] | Activity [19] | Activity [20] | Drug uptake [21] | Drug uptake [22] | Activity [23] | Activity [24] | Activity [25] | also measured
CS(=O)(=O)[O-].O=C(/C=C/c1cc(O)c(O)c(O)c1)NCCCCCCCCCC[P+](c1ccccc1)(c1ccccc1)c1ccccc1 | Dose-dependent effect | Dose-dependent effect | Dose-dependent effect | Dose-dependent effect | 2.5 µM | Dose-dependent effect | 0.057 V | Dose-dependent effect | Dose-dependent effect | 3500 | 13.7 µM | 7.5 µM | Dose-dependent effect | Dose-dependent effect | 0.377 V | 5 mM | 1.4 µM | Non-Toxic | Dose-dependent effect | Dose-dependent effect | Activity [2]: 25 mV; inhibition [3]: Active; inhibition [7]: Active; inhibition [10]: Active; inhibition [13]: Active
CS(=O)(=O)[O-].O=C(/C=C/c1ccc(O)c(O)c1)NCCCCCC[P+](c1ccccc1)(c1ccccc1)c1ccccc1 | Dose-dependent effect | Dose-dependent effect | Dose-dependent effect | Dose-dependent effect | 4.1 µM | Dose-dependent effect | 0.164 V | Dose-dependent effect | Dose-dependent effect | 2500 | 29.5 µM | 30.5 µM | Dose-dependent effect | Dose-dependent effect | 0.396 V | 2.5 mM | 1.8 µM | – | Dose-dependent effect | Dose-dependent effect | inhibition [3]: Active; inhibition [26]: Active
O=C(O)CN(CCN(CC(=O)O)CC(=O)O)CC(=O)O | – | – | – | – | – | – | – | – | – | – | – | – | – | – | – | – | – | – | – | – | inhibition [26]: Active
COC1=C(OC)C(=O)C(CCCCCCCCCC[P+](c2ccccc2)(c2ccccc2)c2ccccc2)=C(C)C1=O.CS(=O)(=O)[O-] [MITOQUINONE MESYLATE] | – | – | – | – | – | – | – | – | – | – | – | – | – | – | – | – | – | Non-Toxic | – | – | inhibition [26]: inactive; inhibition [27]: inactive
CS(=O)(=O)[O-].O=C(/C=C/c1cc(O)c(O)c(O)c1)NCCCCCCCC[P+](c1ccccc1)(c1ccccc1)c1ccccc1 | Dose-dependent effect | Dose-dependent effect | Dose-dependent effect | Dose-dependent effect | 2.3 µM | Dose-dependent effect | 0.046 V | Dose-dependent effect | Dose-dependent effect | 3900 | 14.7 µM | 8.7 µM | Dose-dependent effect | Dose-dependent effect | 0.423 V | 4.5 mM | 1 µM | Non-Toxic | Dose-dependent effect | Dose-dependent effect | Activity [2]: 25 mV; inhibition [7]: Active; inhibition [10]: Active
CS(=O)(=O)[O-].O=C(/C=C/c1ccc(O)c(O)c1)NCCCCCCCC[P+](c1ccccc1)(c1ccccc1)c1ccccc1 | Dose-dependent effect | Dose-dependent effect | Dose-dependent effect | Dose-dependent effect | 2.8 µM | Dose-dependent effect | 0.17 V | Dose-dependent effect | Dose-dependent effect | 5100 | 28 µM | 27.9 µM | Dose-dependent effect | Dose-dependent effect | 0.345 V | 5.7 mM | 1.2 µM | Non-Toxic | Dose-dependent effect | Dose-dependent effect | Activity [2]: 10 mV; inhibition [10]: Active
O=C(O)/C=C/c1ccc(O)c(O)c1 [CAFFEIC ACID] | – | – | – | – | 3.4 µM | – | 0.168 V | – | – | – | 18.1 µM | 17.9 µM | – | – | – | – | – | – | – | – | –
CS(=O)(=O)[O-].O=C(/C=C/c1ccc(O)c(O)c1)NCC[P+](c1ccccc1)(c1ccccc1)c1ccccc1 | Dose-dependent effect | Dose-dependent effect | Dose-dependent effect | Dose-dependent effect | 4.5 µM | Dose-dependent effect | 0.166 V | Dose-dependent effect | – | 600 | 35.4 µM | 33.3 µM | Dose-dependent effect | Dose-dependent effect | 0.572 V | 1.5 mM | 3.7 µM | – | Dose-dependent effect | Dose-dependent effect | inhibition [7]: Active
